High-throughput results (PubChem BioAssay)
An excerpt weighted towards active compounds, which were near 1.7% of everything screened.
Scp-1 inhibitor: Scp-1 (human) phosphatase inhibition | Recombinant Scp1, phosphopeptide, malachite green phosphate absorbance | inhibition, % at 20 µM | Q9GZU7 | hit rate 0.88% among 340,000;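 active = inhibition above about 50% at 20 µM, limit read from the data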;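 note: plate controls were DMSO wells with enzyme for no effect and wells lacking enzyme for full effect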
Target sequence (Q9GZU7 76-261 limits assumed): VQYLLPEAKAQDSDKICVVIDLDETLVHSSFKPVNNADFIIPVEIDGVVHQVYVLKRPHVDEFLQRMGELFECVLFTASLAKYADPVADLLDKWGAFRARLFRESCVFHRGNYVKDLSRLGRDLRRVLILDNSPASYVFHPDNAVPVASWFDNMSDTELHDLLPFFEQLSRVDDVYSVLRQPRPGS
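Incubation: 45 min enzyme reaction at room temperature / System: truncated SCP-1 phosphatase (76-261aa) / Reagent: Phospho 17-mer peptide substrate / Buffer or medium: Acidic Tris acetate buffer with magnesium and detergent / Signal: absorbance at 630 nm / Doses: one concentration, 20 µM, with 1.0% DMSO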
STEP inh: blocks human striatal-enriched tyrosine phosphatase. AID 588621. recombinant STEP, OMFP fluorogenic substrate, fluorescence. inhibition, % at 20 µM. hit rate 0.25% among 360,000;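 active = inhibition at 20 µM, scaled per plate between control wells, above about 37%, limit read from the data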;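 note: 0% = DMSO with enzyme and substrate and 100% = substrate only without enzyme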
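Assay system: isolated STEP enzyme. Buffer or medium: pH 6.0 Bis-Tris with DTT and Tween 20. Also added: fluorogenic phosphatase substrate OMFP at 25 µM final. Dosing: 20 µM, 1% DMSO. Timing: 20 min reaction, room temperature, in the dark. Measured by: fluorescence intensity, excitation 480 nm, emission 540 nm. Evaluation: normalized % inhibition.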
SUMO1 PPI mod: modulators of human SUMO1-mediated protein-protein interactions; hit rate 0.33% among 360,000; SUMO1 binding to a labelled peptide, TR-FRET, 1 h; AID 602429; P63165; inhibition, % at 20 µM; in the data active = inhibition above about 37%
Target sequence (P63165 whole entry, looked up): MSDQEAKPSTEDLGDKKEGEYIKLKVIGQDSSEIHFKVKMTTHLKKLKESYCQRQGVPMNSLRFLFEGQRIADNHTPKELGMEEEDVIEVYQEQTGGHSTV
LMPTP inh: LMPTP (human) inhibition; P24666; recombinant LMPTP-A, OMFP fluorogenic substrate, fluorescence intensity; inhibition, % at 20 µM; hit rate 0.22% among 360,000;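 active = compounds that cut the enzyme signal by at least half of the control window in the single-dose screen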;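 note: plate controls were DMSO wells with enzyme plus substrate for no effect and substrate without enzyme for full effect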
Target sequence (P24666 whole entry, looked up): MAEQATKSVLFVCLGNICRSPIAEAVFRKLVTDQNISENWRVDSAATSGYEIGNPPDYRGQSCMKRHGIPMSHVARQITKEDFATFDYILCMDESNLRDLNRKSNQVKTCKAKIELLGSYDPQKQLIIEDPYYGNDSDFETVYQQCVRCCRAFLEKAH
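Material: LMPTP-A; amount: 0.625 nM enzyme; doses: single 20 µM dose; times: reaction 50 min, room temperature, dark; technique: fluorescence intensity of OMFP turnover product; benchmarks: no-enzyme and uninhibited controls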
DNMT1 block: blocks human DNA methyltransferase DNMT1; hit rate 0.83% among 360,000; DNMT1 molecular beacon, Hinp1I cleavage, fluorescence; inhibition (reported as % activation of signal), % at 10 µM; in the data active = inhibition above about 50%
Scp1 confirm: confirmation of human Scp-1 phosphatase inhibitors | shares compounds with Scp-1 inhibitor | recombinant SCP-1 catalytic domain, phosphate release, malachite green absorbance | inhibition, % at 20 µM | hit rate 61% among 2,500 | AID 540281;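 note: plate controls were DMSO with enzyme for no effect and buffer wells lacking enzyme for full effect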
MG interference: interferes with malachite green readout, flagging false Scp-1 hits | Colorimetric interference counterscreen, malachite green absorbance 630 nm | 2,500 tested, under 10 active | shares compounds with Scp-1 inhibitor | apparent inhibition (interference), % at 20 µM;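 note: compounds added after enzyme reaction finished so only phosphate colour detection is probed; plate controls were DMSO wells with completed Scp-1 reaction for no effect and substrate wells lacking enzyme for full effect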
Scp-1 Tm shift: Scp-1 (human) binding by thermal shift | Recombinant SCP1, Sypro Orange thermal shift Tm | hit rate 25% among 1,500 | thermal shift relative to vanadate control, % at 40 µM | AID 540329 | shares compounds with Scp-1 inhibitor;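 active = substances whose mean melting-temperature shift, as a percentage of the reference inhibitor's shift, reaches about 5.3%, limit read from the data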;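 note: 0% = Tm of DMSO wells and 100% = Tm with sodium orthovanadate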
* = called active by the depositor; . = no result shown.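 Rule for the calls, unless noted: active = inhibition of at least 30% at 20 µM; inactive = the rest.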

SMILES	Scp-1 inhibitor	STEP inh	SUMO1 PPI mod	LMPTP inh	DNMT1 block	Scp1 confirm	MG interference	others
CC(C)(C)OC(=O)NCCCCCc1cn(CC(=O)NCCCCCCCCCCC(=O)N2CCN(C(=O)OC(C)(C)C)CC2)nn1	61.3*	-3.8	14.4	0.6	33.3	29.0	-16.9
COc1cc(/C=C2\C(=O)N(c3ccc(NC(C)=O)cc3)N=C2c2ccccc2)ccc1O	-0.7	5.2	-4.7	2.3	-4.0	.	.
[O-][n+]1cccc2cccc(O)c21	-10.5	-0.4	-6.2	-0.7	-4.8	.	.
COc1cc(/C=C/C(=O)O)cc(S(=O)(=O)NNC(=O)c2cc(C)oc2C)c1OC	52.8*	-0.6	4.1	-1.0	18.4	48.9*	2.8	Scp-1 Tm shift=-2.8
CSCCC(NS(=O)(=O)c1ccc2c(c1)oc(=O)n2C)C(=O)NC1CCC(C)CC1 (stereo unspecified)	-22.2	0.2	7.5	-1.1	-1.7	3.5	-6.0
CCCn1c(N)c(N2CCCCC2)c(=O)n(CC(=O)Nc2cccc(S(=O)(=O)N(C)C)c2)c1=O	-5.0	0.0	3.7	-0.1	1.1	.	.
O=C(Cn1c(=O)oc2cc(S(=O)(=O)N3CCCCCC3)ccc21)NC1CCCCCCC1	101.1*	1.7	9.4	2.1	23.6	53.8*	-9.0	Scp-1 Tm shift=-12.6
CSc1nc(NCCN(C)C)c2sc3nc(-c4ccco4)c4c(c3c2n1)CCC4	-3.5	0.6	9.3	-6.7	-12.1	.	.
Cc1nc2ccc(C(=O)NCCCN3CCCC3=O)cn2c1N(C)C(=O)CCc1ccccc1	.	3.0	-4.2	-1.7	8.9	.	.
Cn1nnnc1SCC1=C(C(=O)O)N2C(=O)C(NC(=O)C3CC3c3ccccc3)C2SC1 (stereo unspecified)	58.7*	3.8	0.8	-0.7	27.0	70.3*	0.3	Scp-1 Tm shift=1.9
CCOC(=O)C1CCCN(c2c(NCCN3CCCCC3CC)c(=O)c2=O)C1 (stereo unspecified)	56.8*	-2.0	6.0	0.3	0.3	-2.4	-7.3
COc1ccc([N+](=O)[O-])cc1CSc1ccccn1	61.0*	-0.8	-11.1	-1.2	-2.1	-2.4	-8.7
O=C(O)c1ccc(CSc2nc3ccc(NC(=O)c4ccccc4C(=O)O)cc3s2)cc1	57.6*	23.5	-1.4	6.0	4.0	43.1*	-20.5	Scp-1 Tm shift=-9.6
COc1cccc(CN2CCN(CC(=O)NCCc3ccccc3)CC2)c1	15.0	0.3	7.0	0.1	-1.9	.	.
O=C(COc1ccccc1)NCC(=O)N/N=C/C=C/c1ccccc1	-7.3	-5.4	0.4	-2.5	-0.6	.	.
Fc1ccc(-c2ccc3c(c2)C2CC3CCN2)cc1 (stereo unspecified)	-12.4	-0.5	-1.4	-1.3	-0.1	.	.
COc1cc2cnc(-c3ccccc3)c(-c3cccc(C(F)(F)F)c3)c2cc1OC	52.6*	0.5	5.7	4.4	-13.7	-9.9	-9.0
C[C@H](CO)N1C[C@H](C)[C@@H](CN(C)C(=O)Nc2ccc3c(c2)OCO3)Oc2c(NC(=O)c3ccncc3)cccc2C1=O	55.8*	3.0	-0.4	-1.9	22.0	4.8	-15.1
CSc1ccc(CCNC(=O)CSc2ccsc2[N+](=O)[O-])cc1	51.3*	3.3	-11.3	3.8	-0.9	55.4*	-22.4	Scp-1 Tm shift=7.5*
COc1cc(/C=N/NC(=O)c2cc(-c3ccc4c(c3)OCO4)n[nH]2)ccc1O	-0.8	-0.8	5.9	1.2	1.4	.	.
O=c1oc2ccccc2cc1-c1nc2c(s1)CCc1ccccc1-2	-15.6	-0.2	-5.3	1.6	-28.2	.	.
C/C(=N\NC(=O)c1cc(Cl)ccc1O)c1ccc(Br)s1	92.7*	16.1	2.3	22.4	-2.2	79.8*	-13.4	Scp-1 Tm shift=0.4
O=C(COC(=O)c1ccc(S(=O)(=O)NCc2ccco2)cc1)Nc1ccc(Cl)cn1	60.4*	4.3	9.3	9.2	40.3	64.5*	-10.6	Scp-1 Tm shift=6.4*
Cc1ccc2nc(SCC(=O)Nc3ccc(Br)cc3)nc(=O)n2c1	60.0*	2.5	-1.8	-0.1	-2.5	-24.0	-18.6
CCCCN(C=O)c1c(CC)nc2c(OCC3CCCCC3)cccn12	.	1.6	-2.3	0.7	-4.8	.	.
SMILES	Scp-1 inhibitor	STEP inh	SUMO1 PPI mod	LMPTP inh	DNMT1 block	Scp1 confirm	MG interference	others
COc1ccc(C(=O)N2CCN(C)C(C)C2)cc1OC1CCN(C(C)=O)CC1 (stereo unspecified)	-1.8	-0.5	3.0	-0.9	-0.2	.	.
COCC(=O)N[C@@H]1c2ccccc2CC[C@@H]1OCc1ccccc1	-4.0	-0.8	1.0	-0.2	-1.6	.	.
O=C1CC2CCCN2C=C1I (stereo unspecified)	96.5*	-2.7	-30.4	-3.1	-0.1	86.8*	-11.5	Scp-1 Tm shift=-22.9
Cc1noc(C)c1NC(=O)N(C)C[C@@H]1Oc2c(NC(=O)c3ccncc3)cccc2C(=O)N([C@H](C)CO)C[C@@H]1C	94.2*	-3.3	2.6	-1.6	3.4	66.0*	-12.6	Scp-1 Tm shift=-27.2
CN(/N=C/c1ccncc1)c1cnn(-c2ccc(F)c(Cl)c2)c(=O)c1Cl	54.5*	15.0	7.9	31.8	-1.7	9.4	-13.7
CCN1/C(=C2\C(=O)N(c3ccccc3)N=C2C)C=Cc2cc(C)ccc21	58.5*	1.5	-25.7	-0.9	3.8	-14.2	-20.0
O=C(O)c1ccc(C[n+]2c(-c3ccccc3)csc2Nc2ccccc2)cc1	24.9	-6.5	1.1	-0.4	0.0	.	.
O=C(CC1Sc2ccccc2NC1=O)Nc1cccc(C(=O)O)c1 (stereo unspecified)	59.9*	1.7	7.6	0.8	37.3	36.3*	-20.3	Scp-1 Tm shift=-4.2
COC(=O)c1cn(CC(C)n2c(=O)c3ccccc3n2Cc2cc(C(C)C)no2)nn1 (stereo unspecified)	.	.	2.3	-0.7	.	.	.
Cc1cccc(CN2[C@H](CO)C=CS2(=O)=O)c1	.	-1.5	5.3	-1.5	1.9	.	.
C[N+]1(C)CC2([N+](=O)[O-])CC=C(Oc3ccccc3)C([N+](=O)[O-])(C2)C1 (stereo unspecified)	97.4*	2.0	-4.6	-0.2	2.7	87.1*	-14.5	Scp-1 Tm shift=-28.0
CCC1CCCCN1CCCNC(=O)CCCOc1cc(=O)n(C)c2ccccc12 (stereo unspecified)	-5.1	-1.0	1.0	-0.7	6.3	.	.
CCOC(=O)[C@H]1[C@H]2COc3ccc(Br)cc3[C@@H]2N2C(=O)CN(Cc3ccc(OC)cc3)C(=O)[C@@]12C	-2.3	-2.0	-0.7	-0.4	-16.1	.	.
O=C(NCc1ccc2c(c1)OCO2)C1CC(=O)N(CCc2ccccc2)C1 (stereo unspecified)	-9.8	6.2	6.8	-1.6	-2.2	-8.1	-8.2
COc1ccc(CNC(=O)c2cc3c(=O)n4ccccc4nc3n(Cc3cccnc3)c2=N)cc1	5.2	-3.2	-21.6	14.9	2.5	.	.
Cc1ccc(C)c(NC(=O)CSc2ncnc3nc[nH]c23)c1	58.0*	-0.2	-1.7	0.1	1.1	-19.1	-16.4
CCOc1ccccc1NC(=O)c1ccc2c(O)c(S(=O)(=O)c3ccccc3)c(=O)[nH]c2c1	.	-0.2	22.1	3.3	1.0	.	.
CC1=NC(C(F)(F)F)(C(F)(F)F)C(C#N)=C(C)N1	56.2*	-3.0	0.3	-1.1	0.8	-8.1	-4.9
